The record followed here is ChEMBL document CHEMBL3867483, “Gaining in pan-affinity towards sigma 1 and sigma 2 receptors. SAR studies on arylalkylamines” (Bioorg Med Chem, 2017).

A word on the Ki: it is a dissociation constant, usually derived from enzyme kinetics or from competition with a known ligand. Low values mean a stronger hold on the target, high ones a looser hold on the target.

Each structure is given as a SMILES string.

The nature of experiment [1]: Displacement of [3H]-DTG from sigma 2 receptor in rat liver membranes after 120 mins by scintillation counting analysis. The experiment is classed as cell membranes, Membrane. The method, boiled down:
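Rat liver homogenate (150 μg) incubated 120 min at room temperature with 3 nM [3H]-DTG in 50 mM Tris-HCl pH 8.0. Excess unlabeled (+)-pentazocine masked S1R, and high unlabeled DTG defined nonspecific binding. Compound at 10^-10 to 10^-5 M final, in duplicate. Filtered through PEI-presoaked filtermats and counted by scintillation. IC50 from nonlinear regression, converted to Ki by Cheng-Prusoff; mean ± SEM of three experiments.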
Background: Loss of bound radioactivity is the signal in a displacement assay; it reports binding, not function.

Experiment [2] is described as follows: Selectivity ratio of Ki for sigma 2 receptor in rat liver membranes to Ki for sigma 1 receptor in guinea pig cerebral cortex membranes. The experiment is classed as cell membranes. The method, boiled down:
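Ratio computed as Ki at S2R (rat liver, [3H]-DTG with S1R masked by (+)-pentazocine) divided by Ki at S1R (guinea pig cortex, [3H](+)-pentazocine). Both Ki values come from Cheng-Prusoff conversion of IC50s from 120 min displacement assays, each the mean of three experiments.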

For experiment [3], the target named is Sigma non-opioid intracellular receptor 1 (Cavia porcellus, UniProt Q60492). As to the kind of experiment: Displacement of [3H]-(+)-pentazocine from sigma 1 receptor in guinea pig cerebral cortex membranes after 120 mins by scintillation counting analysis. Details: species or system Membrane.
Chain of Sigma non-opioid intracellular receptor 1 (Q60492 whole entry): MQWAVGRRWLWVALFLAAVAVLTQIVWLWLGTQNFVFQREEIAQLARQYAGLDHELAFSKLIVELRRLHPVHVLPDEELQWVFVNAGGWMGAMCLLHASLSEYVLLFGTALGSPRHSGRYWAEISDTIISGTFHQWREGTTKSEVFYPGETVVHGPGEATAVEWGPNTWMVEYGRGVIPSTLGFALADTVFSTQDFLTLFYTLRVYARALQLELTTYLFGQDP

On to `COc1cccc(C(C)CCN(C)C)c1` (stereo not given), for which the Ki came to 0.864 µM in experiment [1] and 0.239 µM in experiment [3]. The Ratio Ki in experiment [2] turned out to be 3.62.

As for `CC(CCN1CCOCC1)c1ccccc1` (racemic), the figures for the inhibitory constant (Ki) in experiment [1] and in experiment [3] were 0.071 µM and 0.085 µM, respectively. In addition, the Ratio Ki in experiment [2] came out at 1.2.

Consider `CC(CCN(C)C)c1ccc2ccccc2c1` (racemic), for which the Ki in experiment [1] amounted to 0.0438 µM. For the same compound, the Ratio Ki in experiment [2] came to 22.

With `COc1ccc(C(C)CCN2CCCCC2)cc1` (racemic), the Ki in experiment [1] is 0.058 µM; in experiment [3], 0.02 µM. Besides, the Ratio Ki in experiment [2] came out at 2.9.

As to `CC(CCN1CCC(Cc2ccccc2)CC1)c1ccccc1` (racemic), in experiment [1], the Ki was 0.0065 µM. In addition, the Ratio Ki in experiment [2] came out at 3.1.

Regarding `COc1cccc(C(C)CCN2CCCCC2)c1` (racemic), the Ki in experiment [1] was 0.035 µM; in experiment [3], 0.036 µM. For the same compound, in experiment [2], the Ratio Ki amounted to 0.97.

In the case of `CC(CCN1CCC(Cc2ccccc2)CC1)c1ccc2ccccc2c1` (racemic), the figures for the Ki in experiment [1] and in experiment [3] were 0.144 µM and 0.019 µM, respectively. In experiment [2], the Ratio Ki came to 7.6.

As for `CC(CCN1CCCCC1)c1ccc2ccccc2c1` (racemic), the Ki worked out at 0.05 µM in experiment [1] and 0.0015 µM in experiment [3]. The Ratio Ki in experiment [2] was found to be 33.3.

Consider `COc1ccc(C(C)CCN(C)C)cc1` (racemic), for which the Ki in experiment [1] amounted to 0.255 µM; in experiment [3] it was 0.116 µM. The Ratio Ki in experiment [2] amounted to 2.2.

For `CC(CCN1CCCCC1)c1ccccc1` (racemic), the results for the Ki in experiment [1] and in experiment [3] were 0.056 µM and 0.046 µM, respectively. In addition, in experiment [2], the Ratio Ki amounted to 1.22.

For the compound `COc1ccc(C(C)CCN2CCC(Cc3ccccc3)CC2)cc1` (racemic), the Ki in experiment [1] was 0.018 µM; in experiment [3], 0.0035 µM. The Ratio Ki in experiment [2] was 5.14.

Turning to `COc1cccc(C(C)CCN2CCOCC2)c1` (racemic), the Ki in experiment [1] was found to be 0.092 µM; in experiment [3], 0.137 µM. The Ratio Ki in experiment [2] is 0.67.

As for `COc1cccc(C(C)CCN2CCC(Cc3ccccc3)CC2)c1` (racemic), the Ki in experiment [1] was found to be 0.014 µM; in experiment [3], 0.0029 µM. Also, the Ratio Ki in experiment [2] worked out at 4.83.

Consider `CC(CCN1CCOCC1)c1ccc2ccccc2c1` (racemic), for which the Ki in experiment [1] turned out to be 0.033 µM; in experiment [3], 0.0054 µM. Besides, the Ratio Ki in experiment [2] amounted to 6.1.

In the case of `CC(CCN(C)C)c1ccccc1` (racemic), the results for the Ki in experiment [1] and in experiment [3] were over 1 µM and 0.427 µM, respectively.

Consider `COc1ccc(C(C)CCN2CCOCC2)cc1` (racemic), for which the results for the inhibitory constant (Ki) in experiment [1] and in experiment [3] were 0.068 µM and 0.076 µM, respectively. Further, the Ratio Ki in experiment [2] is 0.89.
